Laboratory results taken from ChEMBL document CHEMBL2407039 (Eur J Med Chem, 2013).
Values after ≈ are worked out from the molar mass of the structure shown. Active and inactive are the calls of the source. The rule behind the calls is not given here.

What was measured:
[1] = molecular target: Fibroblast growth factor receptor 1 (Homo sapiens, UniProt P11362); assay: Inhibition of FGFR1 (unknown origin) using poly (Glu, Tyr)4:1 as substrate by ELISA
[2] = molecular target: Platelet-derived growth factor receptor beta (Homo sapiens, UniProt P09619); assay: Inhibition of PDGFRbeta (unknown origin) using poly (Glu, Tyr)4:1 as substrate by ELISA
Platelet-derived growth factor receptor beta, sequence (P09619 whole entry): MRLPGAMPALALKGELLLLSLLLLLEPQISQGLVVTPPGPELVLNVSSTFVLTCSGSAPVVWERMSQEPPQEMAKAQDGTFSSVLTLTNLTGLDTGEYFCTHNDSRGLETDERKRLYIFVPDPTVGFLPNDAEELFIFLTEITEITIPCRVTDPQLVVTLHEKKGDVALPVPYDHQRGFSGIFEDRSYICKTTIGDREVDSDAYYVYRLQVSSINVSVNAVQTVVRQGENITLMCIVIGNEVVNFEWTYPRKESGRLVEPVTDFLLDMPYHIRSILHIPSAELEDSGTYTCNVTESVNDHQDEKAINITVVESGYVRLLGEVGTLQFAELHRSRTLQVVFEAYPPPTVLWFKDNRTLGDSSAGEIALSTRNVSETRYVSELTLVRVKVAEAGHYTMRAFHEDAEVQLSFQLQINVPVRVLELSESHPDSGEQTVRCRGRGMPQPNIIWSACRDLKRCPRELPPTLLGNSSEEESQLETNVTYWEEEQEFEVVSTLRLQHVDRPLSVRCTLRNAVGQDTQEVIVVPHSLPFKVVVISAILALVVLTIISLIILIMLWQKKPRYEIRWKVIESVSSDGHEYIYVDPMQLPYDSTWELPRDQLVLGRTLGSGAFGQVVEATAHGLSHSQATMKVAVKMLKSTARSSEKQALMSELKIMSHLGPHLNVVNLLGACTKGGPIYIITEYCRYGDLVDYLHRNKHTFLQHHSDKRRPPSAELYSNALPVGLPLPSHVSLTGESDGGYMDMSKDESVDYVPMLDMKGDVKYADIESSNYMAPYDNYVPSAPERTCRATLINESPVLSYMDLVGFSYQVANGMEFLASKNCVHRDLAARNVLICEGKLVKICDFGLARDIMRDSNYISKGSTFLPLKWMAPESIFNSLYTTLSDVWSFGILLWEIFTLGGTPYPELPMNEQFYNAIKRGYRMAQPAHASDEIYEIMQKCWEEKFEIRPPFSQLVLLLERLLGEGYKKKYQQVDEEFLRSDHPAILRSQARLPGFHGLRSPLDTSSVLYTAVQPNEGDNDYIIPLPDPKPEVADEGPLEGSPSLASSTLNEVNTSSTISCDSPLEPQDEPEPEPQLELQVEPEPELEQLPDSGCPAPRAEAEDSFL

[3] = molecular target: Vascular endothelial growth factor receptor 2 (Homo sapiens, UniProt P35968); assay: Inhibition of KDR (unknown origin) using poly (Glu, Tyr)4:1 as substrate by ELISA
[4] = molecular target: Platelet-derived growth factor receptor alpha (Homo sapiens, UniProt P16234); assay: Inhibition of PDGFRalpha (unknown origin) using poly (Glu, Tyr)4:1 as substrate by ELISA
Platelet-derived growth factor receptor alpha, sequence (P16234 whole entry): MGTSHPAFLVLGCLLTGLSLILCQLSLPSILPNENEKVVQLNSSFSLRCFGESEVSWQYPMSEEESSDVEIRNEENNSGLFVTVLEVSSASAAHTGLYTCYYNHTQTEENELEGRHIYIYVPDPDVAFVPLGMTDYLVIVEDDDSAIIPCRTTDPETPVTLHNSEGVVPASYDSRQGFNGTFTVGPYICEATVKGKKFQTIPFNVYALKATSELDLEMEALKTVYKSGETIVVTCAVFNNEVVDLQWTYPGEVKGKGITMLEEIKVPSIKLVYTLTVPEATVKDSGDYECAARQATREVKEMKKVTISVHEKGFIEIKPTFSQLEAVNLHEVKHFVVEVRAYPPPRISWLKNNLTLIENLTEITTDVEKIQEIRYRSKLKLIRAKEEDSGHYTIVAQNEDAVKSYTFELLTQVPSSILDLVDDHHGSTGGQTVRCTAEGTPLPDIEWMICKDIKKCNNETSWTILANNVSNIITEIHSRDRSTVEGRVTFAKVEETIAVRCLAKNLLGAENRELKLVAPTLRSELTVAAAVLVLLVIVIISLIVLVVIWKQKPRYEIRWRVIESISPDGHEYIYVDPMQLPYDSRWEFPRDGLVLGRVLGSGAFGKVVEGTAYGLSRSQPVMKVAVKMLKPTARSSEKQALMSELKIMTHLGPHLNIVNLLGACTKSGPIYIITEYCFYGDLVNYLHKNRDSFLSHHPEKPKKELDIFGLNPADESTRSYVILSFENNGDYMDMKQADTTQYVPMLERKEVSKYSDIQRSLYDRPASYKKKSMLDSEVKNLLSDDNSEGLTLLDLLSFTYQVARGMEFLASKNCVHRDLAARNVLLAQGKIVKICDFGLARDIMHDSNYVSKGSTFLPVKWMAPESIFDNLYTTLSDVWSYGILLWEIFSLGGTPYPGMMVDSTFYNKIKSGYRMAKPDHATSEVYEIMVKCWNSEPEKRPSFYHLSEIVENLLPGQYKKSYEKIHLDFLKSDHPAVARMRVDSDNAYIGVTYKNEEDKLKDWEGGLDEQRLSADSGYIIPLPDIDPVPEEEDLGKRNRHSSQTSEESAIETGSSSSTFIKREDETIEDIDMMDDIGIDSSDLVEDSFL
Outline: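 ELISA on wells precoated with 2.5 µg/well poly(Glu,Tyr) 4:1. Reaction buffer was 50 mM HEPES pH 7.4, 20 mM MgCl2, 0.1 mM Na3VO4, 1 mM DTT, with 10 µM ATP; the reaction was started by adding kinase and run 1 h at 37 °C. Phosphotyrosine detected with PY99 and HRP anti-mouse IgG, o-phenylenediamine development, read at 490 nm.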

DNA [5] = assay: Binding affinity to calf thymus DNA assessed as intercalation at 10 uM after 1 hr by fluorescence spectrophotometry; assay type: nucleic-acid assay; conditions: Bos taurus
Outline: (§1)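 Fluorescence spectra were recorded at 25 °C. Compound was present at 10 µM with calf thymus DNA at 0–80 µM, in 20 mM Tris-HCl (pH 7.5) containing 1% DMSO.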

DNA [6] = assay: Binding affinity to calf thymus DNA assessed as intercalation at 20 uM after 2 hrs by circular dichroism spectrophotometry; assay type: nucleic-acid assay; conditions: Bos taurus
Outline: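 Calf thymus DNA (100 µM) was incubated with compound (20 µM) in Tris-HCl buffer for 2 h at 25 °C. CD spectra were then analysed over 230–300 nm.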

[7] = Solubility of the compound in PBS buffer at PH 7.4 after 24 hrs by UV-Visible spectrophotometry; assay type: physicochemical
DNA [8] = assay: Binding affinity to calf thymus DNA assessed as intercalation after 1 hr by fluorescence spectrophotometric analysis; assay type: nucleic-acid assay; conditions: Bos taurus; outline: as §1
[9] = Cytotoxicity against human LO2 cells after 72 hrs by sulforhodamine B assay; assay type: cell-based; conditions: L02, 72 h
Outline: (§2)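 Cells seeded and cultured overnight, then treated with increasing compound concentrations for 72 h. Fixed with 10% TCA, stained with sulforhodamine B, dye dissolved in 10 mM Tris-HCl, read at 515 nm. Inhibition taken relative to untreated control. IC50 by the Logit method; triplicate experiments.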

[10] = Cytotoxicity against human GES-1 cells after 72 hrs by sulforhodamine B assay; assay type: cell-based; conditions: GES1, 72 h; outline: as §2
A549 = assay: Cytotoxicity against human A549 cells after 72 hrs by sulforhodamine B assay; assay type: functional, cell-based; conditions: A549, 72 h; outline: as §2
HL-60 = assay: Cytotoxicity against human HL60 cells after 72 hrs by MTT assay; assay type: functional, cell-based; conditions: HL-60, 72 h
Outline: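 HL60 cells were treated with increasing compound concentrations for 72 h. MTT was then added for 4 h. Cells were lysed overnight at 37 °C in 10% SDS–5% isobutanol–12 mM HCl and read at 570 nm. Inhibition taken relative to control. IC50 by the Logit method; triplicate experiments.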

MDA-MB-231 = assay: Cytotoxicity against human MDA-MB-231 cells after 72 hrs by sulforhodamine B assay; assay type: functional, cell-based; conditions: MDA-MB-231, 72 h; outline: as §2
[11] = molecular target: DNA topoisomerase 2-alpha (Homo sapiens) (UniProt P11388); assay: Inhibition of human topoisomerase 2 alpha-mediated decatenation of kinetoplast DNA at 100 uM after 30 mins by agarose gel electrophoresis in presence of ATP relative to control
DNA topoisomerase 2-alpha (Homo sapiens), sequence (P11388 whole entry): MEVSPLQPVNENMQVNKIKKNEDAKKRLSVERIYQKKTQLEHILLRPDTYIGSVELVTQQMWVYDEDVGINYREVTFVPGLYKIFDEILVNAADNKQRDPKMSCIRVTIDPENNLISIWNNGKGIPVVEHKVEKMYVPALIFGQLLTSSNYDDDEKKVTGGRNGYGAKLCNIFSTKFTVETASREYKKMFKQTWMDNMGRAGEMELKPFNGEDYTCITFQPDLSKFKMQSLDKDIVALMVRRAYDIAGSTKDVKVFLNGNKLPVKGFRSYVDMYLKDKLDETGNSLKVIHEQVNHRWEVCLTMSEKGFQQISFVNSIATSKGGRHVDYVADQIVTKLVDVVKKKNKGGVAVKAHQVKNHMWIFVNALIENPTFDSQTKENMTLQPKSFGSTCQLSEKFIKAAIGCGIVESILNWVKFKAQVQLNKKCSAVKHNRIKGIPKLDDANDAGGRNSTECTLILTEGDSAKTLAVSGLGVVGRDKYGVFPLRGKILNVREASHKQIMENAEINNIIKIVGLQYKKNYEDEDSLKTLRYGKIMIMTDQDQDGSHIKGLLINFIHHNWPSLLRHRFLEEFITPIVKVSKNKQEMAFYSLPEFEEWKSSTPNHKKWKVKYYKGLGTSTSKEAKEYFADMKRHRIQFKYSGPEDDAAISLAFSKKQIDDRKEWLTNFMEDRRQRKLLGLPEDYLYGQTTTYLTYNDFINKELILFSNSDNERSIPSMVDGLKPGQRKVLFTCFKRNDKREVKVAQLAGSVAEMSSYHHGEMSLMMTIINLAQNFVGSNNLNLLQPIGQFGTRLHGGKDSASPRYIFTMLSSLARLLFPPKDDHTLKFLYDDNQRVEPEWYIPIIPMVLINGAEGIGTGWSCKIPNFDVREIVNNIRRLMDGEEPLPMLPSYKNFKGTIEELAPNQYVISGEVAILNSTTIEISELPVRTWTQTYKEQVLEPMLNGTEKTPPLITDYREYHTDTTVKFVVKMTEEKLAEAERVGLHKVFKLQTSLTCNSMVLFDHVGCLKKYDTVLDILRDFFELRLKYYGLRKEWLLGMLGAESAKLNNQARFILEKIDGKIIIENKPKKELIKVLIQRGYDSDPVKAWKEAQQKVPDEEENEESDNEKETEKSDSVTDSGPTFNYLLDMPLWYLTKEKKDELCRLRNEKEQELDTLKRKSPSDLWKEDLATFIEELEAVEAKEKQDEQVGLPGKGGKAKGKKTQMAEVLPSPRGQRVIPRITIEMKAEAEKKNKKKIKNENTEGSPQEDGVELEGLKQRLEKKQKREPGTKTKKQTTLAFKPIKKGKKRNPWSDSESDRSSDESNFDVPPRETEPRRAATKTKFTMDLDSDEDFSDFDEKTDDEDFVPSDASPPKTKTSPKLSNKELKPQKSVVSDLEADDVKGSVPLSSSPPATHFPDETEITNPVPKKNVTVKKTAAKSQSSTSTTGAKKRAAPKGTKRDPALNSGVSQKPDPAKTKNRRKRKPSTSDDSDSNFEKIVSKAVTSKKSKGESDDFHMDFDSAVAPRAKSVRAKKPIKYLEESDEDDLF
Outline: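 ATP-dependent decatenation of 0.1 µg kinetoplast DNA by 1 unit of human topo IIα. Incubated 30 min at 37 °C in 50 mM Tris-HCl pH 8.0, 150 mM NaCl, 10 mM MgCl2, 2 mM ATP, 0.5 mM DTT. Gel images quantified by densitometry.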

Fibroblast growth factor receptor 1, sequence (P11362 whole entry): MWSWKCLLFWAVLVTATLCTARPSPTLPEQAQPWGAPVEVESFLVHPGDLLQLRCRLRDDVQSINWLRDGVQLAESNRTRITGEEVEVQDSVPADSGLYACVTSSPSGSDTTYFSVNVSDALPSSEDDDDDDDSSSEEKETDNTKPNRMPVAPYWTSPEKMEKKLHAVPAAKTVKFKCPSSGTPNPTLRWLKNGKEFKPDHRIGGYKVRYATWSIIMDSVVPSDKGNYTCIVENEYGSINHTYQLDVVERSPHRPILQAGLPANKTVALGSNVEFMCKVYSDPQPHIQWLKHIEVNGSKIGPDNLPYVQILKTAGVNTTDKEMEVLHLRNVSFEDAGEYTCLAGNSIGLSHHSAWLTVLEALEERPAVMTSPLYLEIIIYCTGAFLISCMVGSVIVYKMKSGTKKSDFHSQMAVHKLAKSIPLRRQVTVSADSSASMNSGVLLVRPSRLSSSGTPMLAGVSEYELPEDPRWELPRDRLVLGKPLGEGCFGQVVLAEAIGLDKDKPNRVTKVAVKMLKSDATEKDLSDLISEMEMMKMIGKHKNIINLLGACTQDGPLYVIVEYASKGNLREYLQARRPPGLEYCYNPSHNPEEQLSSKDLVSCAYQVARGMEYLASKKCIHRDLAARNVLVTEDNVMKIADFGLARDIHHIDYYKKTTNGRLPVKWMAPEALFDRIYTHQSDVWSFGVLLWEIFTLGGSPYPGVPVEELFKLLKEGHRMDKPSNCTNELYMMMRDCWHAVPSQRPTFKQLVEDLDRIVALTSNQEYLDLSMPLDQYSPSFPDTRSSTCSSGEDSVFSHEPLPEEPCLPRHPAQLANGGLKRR

Row | Compound | IC50 [1] [µM] | IC50 [2] [µM] | IC50 [3] [µM] | IC50 [4] [µM] | Activity (DNA [5]) | Activity (DNA [6]) | solubility at 24 h [7] [mM] | Kb (DNA [8]) [×10⁵ /M] | IC50 [9] [µM] | IC50 [10] [µM] | IC50 (A549) [µM] | IC50 (HL-60) [µM] | IC50 (MDA-MB-231) [µM] | inhibition [11] [%]
1 | CN(C)CCNCCNc1ccc2c3c(cccc13)C(=O)N(C)C2=O | > 100 | > 100 | > 100 | > 100 | inactive | inactive | 78.4 (≈ 26.7 mg/mL) | 1.3 | 13.6 | > 50 | 24.5 | 7.8 | 7.9 | 97.1
2 | CCN1C(=O)c2cccc3c(NCCNCCN(C)C)ccc(c23)C1=O | > 100 | > 100 | > 100 | > 100 |  | inactive | 46.7 (≈ 16.6 mg/mL) |  | > 50 | > 50 | 31.4 | 17 | 24.3 | 86.7
3 | CCCCCCCCCCCCN1C(=O)c2cccc3c(NCCNCCN(C)C)ccc(c23)C1=O | 28.8 | > 50 | 27.6 | 26.2 |  | inactive | 0.063 (≈ 0.0312 mg/mL) |  | > 50 | > 50 | 19.1 | 1.8 | 6.6 | 96.6
4 | CCCCN1C(=O)c2cccc3c(NCCNCCN(C)C)ccc(c23)C1=O | > 100 | > 100 | > 100 | > 100 |  | inactive | 15.4 (≈ 5.89 mg/mL) |  | > 50 | > 50 | 21.4 | 5.8 | 10.5 | 90.2
